Results as given in ChEMBL document CHEMBL3399918, “In vitro radical scavenging and cytotoxic activities of novel hybrid selenocarbamates” (Bioorg Med Chem, 2015).

Tests used:
MCF7 = assay: Cytotoxicity against human MCF7 cells after 72 hrs by MTT assay; type: functional; conditions: MCF7, 72 h; for CC50: read-out: LC50 (the source's name)
Procedure, shortened: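 MCF-7 cells grown in EMEM with 10% foetal calf serum, 2 mM L-glutamine, 100 units/mL penicillin, 100 µg/mL streptomycin. Exposed to five concentrations between 0.01 and 100 μM for 72 h, 37 °C, humidified 5% CO2; MTT read-out. GI50, TGI, LC50 relative to untreated controls; ≥3 independent experiments in quadruplicate.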

HT-29 = assay: Cytotoxicity against human HT-29 cells after 72 hrs by MTT assay; type: functional; conditions: HT-29, 72 h
Procedure, shortened: (§1)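 CCRF-CEM, HT-29, PC-3 and HTB-54 cells grown in RPMI 1640 with 10% foetal calf serum, 2 mM L-glutamine, penicillin/streptomycin, 10 mM HEPES (pH 7.4). Five concentrations, 0.01–100 μM, 72 h at 37 °C, 5% CO2; MTT read-out. GI50, TGI and LC50 versus untreated controls; at least 3 independent experiments in quadruplicate.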

CCRF-CEM = assay: Cytotoxicity against human CCRF-CEM cells after 72 hrs by MTT assay; type: functional; procedure, shortened: as §1
[1] = Cytotoxicity against human PC3 cells after 72 hrs by MTT assay; type: functional; conditions: PC-3, 72 h; procedure, shortened: as §1
[2] = Cytotoxicity against human HTB-54 cells after 72 hrs by MTT assay; type: functional; conditions: HTB-54, 72 h; for CC50: read-out: LC50 (the source's name); procedure, shortened: as §1
[3] = Cytotoxicity against human 184B5 cells after 72 hrs by MTT assay; type: cell-based; conditions: for GI50 at 72 h: 184B5 cells; for LC50 / TGI: 184b5, 72 h
Procedure, shortened: (§2)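 Non-malignant lines: 184B5 (normal breast) in Hams F-12/DMEM (50:50) with published supplements; BEAS-2B (bronchial epithelium) in Hams F-12/DMEM (50:50) with 10% foetal calf serum, 2 mM L-glutamine, penicillin/streptomycin. Compounds at five concentrations, 0.01–100 μM, 72 h, 37 °C, 5% CO2; MTT read-out. GI50, TGI, LC50 relative to untreated controls; ≥3 independent experiments in quadruplicate.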

[4] = Cytotoxicity against human BEAS2B cells after 72 hrs by MTT assay; type: cell-based, BEAS-2B; conditions: for GI50 at 72 h: BEAS2B cells; for LC50 / TGI: beas-2b, 72 h; procedure, shortened: as §2
[5] = Antioxidant activity assessed as DPPH radical scavenging activity at 0.5 mg/ml after 180 mins; type: physicochemical; conditions: 3 h
Procedure, shortened: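 Compounds in absolute ethanol, serially diluted from 1 mg/mL, mixed 1:1 with […] in ethanol. Final range 0.016–0.5 mg/mL, 6 concentrations. Incubated at 37 °C in the dark, with decolourisation followed at 517 nm at several time intervals. % scavenged = (A vehicle control − A sample)/A control × 100. Quadruplicate; mean ± SD.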

[6] = Antioxidant activity assessed as ABTS radical scavenging activity by measuring Trolox equivalent antioxidant capacity after 6 mins; type: physicochemical; conditions: 0.1 h
Procedure, shortened: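 ABTS dissolved in deionized water at 1 mg/mL, oxidised to radical cation with potassium persulfate (2.45 mM final), kept overnight at room temperature in dark, then diluted with 50% ethanol to A741 = 0.700 ± 0.02. Compound (1 mg/mL ethanol stock) added 1:10 (0.1 mg/mL); A741 decrease read after 6 min against 50% ethanol blank. Trolox positive control; quadruplicate; TEAC from calibration curve.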

Row | Compound | GI50 (MCF7) [µM] | TGI (MCF7) [µM] | CC50 (MCF7) [µM] | GI50 (HT-29) [µM] | LC50 (HT-29) [µM] | TGI (HT-29) [µM] | GI50 (CCRF-CEM) [µM] | LC50 (CCRF-CEM) [µM] | TGI (CCRF-CEM) [µM] | GI50 [1] [µM] | LC50 (concentration causing 50% net cell kill) [1] [µM] | TGI [1] [µM] | GI50 [2] [µM] | TGI [2] [µM] | CC50 [2] [µM] | GI50 at 72 h [3] [µM] | LC50 [3] [µM] | TGI [3] [µM] | GI50 at 72 h [4] [nM] | LC50 [4] [µM] | further results
1 | CC(C)COC(=O)Nc1ccc([Se]C#N)cc1 | 18.1 | 45.5 | 73 | 8.1 | 63.7 | 31.3 | 9.3 | 68.7 | 38.3 | 21.6 | 73 | 47.3 | 27.1 | 51.2 | 75.4 | 5.8 | 60.9 | 21.6 | 26900 | 72.1 | TGI [4]: 49.5 µM; inhibition (INH) [5]: 27.1%; Activity [6]: 5.09 µg/µL
2 | CCCCCCOC(=O)Nc1ccc([Se]C#N)cc1 | 6.6 | 30.5 | 63.9 | 10.7 | 69.9 | 40.3 | 19.7 | 72.7 | 46.2 | 17.3 | 72 | 44.6 | 23.6 | 48.5 | 73 | 4.6 | 60.1 | 20 | 2800 | 68 | TGI [4]: 35.9 µM; inhibition (INH) [5]: > 25%
3 | CCCCCCOC(=O)Nc1ccc([Se][Se]c2ccc(NC(=O)OCCCCCC)cc2)cc1 | 15.8 | 52.9 | 89.9 | 11 | 74.2 | 42.6 | 6.2 | 67.3 | 34.4 | 0.6 | 66.7 | 25.7 | 31 | 54.3 | 77.2 | 4.6 | 53.4 | 9.8 | 10 | 51.8 | TGI [4]: 6.9 µM; inhibition (INH) [5]: < 16%
4 | N#C[Se]c1ccc(NC(=O)OCc2ccccc2)cc1 | 8.7 | 38.8 | 68.9 | 13.3 | 69.1 | 41.2 | 23.2 | 73.7 | 48.4 | 3.7 | 62.5 | 27.8 | 27.6 | 50.8 | 74 | 5 | 60.7 | 21.9 | 100 | 66.6 | TGI [4]: 34.4 µM; inhibition (INH) [5]: 3.7%; Activity [6]: 6.74 µg/µL
5 | O=C(Nc1ccc([Se][Se]c2ccc(NC(=O)Oc3ccccc3)cc2)cc1)Oc1ccccc1 | 8 | 36.7 | 69 | 13 | 70.2 | 41.6 | 22.4 | 73.7 | 48.1 | 5.3 | 62.9 | 27.2 | 22.7 | 56.2 | 89.8 | 4.5 | 48.9 | 9 | 1400 | 50.7 | TGI [4]: 8.6 µM; inhibition (INH) [5]: 66.9%
